Screening data (PubChem BioAssay)
Hits are enriched below; roughly 1.8% of the tested compounds scored in any of these assays.
NPY-Y2 PAM-ag: human NPY-Y2 potentiation or agonism, primary screen | 220,000 compounds, 0.45% hits | activation, % at 3.6 µM | P49146 | cells expressing NPY-Y2, potentiator/agonist read-out | AID 1359; in the data active means activation above about 27%;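 further: cells stimulated with NPY near EC25 plus isoproterenol at EC100; 0% = vehicle plus submaximal agonist and 100% = vehicle plus saturating agonist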
NPY-Y1 antag: antagonists of human neuropeptide Y receptor Y1. 200,000 compounds, 1% hits. inhibition, % at 3.6 µM. P25929. HEK293-CNG Y1 cells, membrane potential fluorescence; NPY at EC95, then isoproterenol;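 active means inhibition above the campaign mean inhibition of all tested compounds plus 3 SD, cut at about 20% in these data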;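 further: 0% = DMSO wells given NPY plus isoproterenol and 100% = isoproterenol alone without NPY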
Target sequence (P25929 whole entry, looked up): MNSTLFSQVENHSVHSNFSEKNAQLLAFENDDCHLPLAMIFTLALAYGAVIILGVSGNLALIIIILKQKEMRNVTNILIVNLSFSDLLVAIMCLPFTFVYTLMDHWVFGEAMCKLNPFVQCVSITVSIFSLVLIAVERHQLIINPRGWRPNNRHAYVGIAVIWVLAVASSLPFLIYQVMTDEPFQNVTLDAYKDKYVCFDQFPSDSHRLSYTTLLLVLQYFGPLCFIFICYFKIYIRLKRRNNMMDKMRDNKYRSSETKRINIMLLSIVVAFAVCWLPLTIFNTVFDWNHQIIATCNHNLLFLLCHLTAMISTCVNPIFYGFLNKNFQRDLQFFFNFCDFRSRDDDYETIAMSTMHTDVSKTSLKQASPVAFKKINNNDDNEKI
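System: HEK293 cells with Y1 receptor plus CNG channel / Probe or stimulus: NPY 25 nM then isoproterenol 1 µM plus Ro 20-1724 25 µM / Compound: one concentration, 3.6 µM, in 0.4% DMSO / Schedule: compound incubation 1 h at room temperature, readout 45 min post-stimulation / Measured by: membrane potential fluorescence / Read-out: % inhibition of NPY effect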
NPY-Y2 antag: blocks the human neuropeptide Y Y2 receptor; P49146; NPY-Y2 expressing cells, antagonist mode; inhibition, % at 2.7 µM; 140,000 compounds, 0.99% hits; AID 793; in the data active means inhibition above about 17%;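 further: 0% = vehicle with agonist challenge and 100% = reference antagonist with challenge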
NPY1 pot ag: potentiators or agonists of human neuropeptide Y receptor Y1; P25929; NPY-Y1 expressing cells, potentiator/agonist activation; activation, % at 3.6 µM; 220,000 compounds, 0.37% hits; AID 1304; in the data active means activation above about 33%, passing the limit was not always enough;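 further: cells stimulated with NPY at EC10 then isoproterenol at EC100; 0% = low agonist plus stimulus and 100% = saturating agonist plus stimulus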
* = called active by the depositor; · = no result given.

SMILES	NPY-Y2 PAM-ag	NPY-Y1 antag	NPY-Y2 antag	NPY1 pot ag
O=C(C1CC1)N1CCc2sccc2C1c1ccc(Cl)cc1 (stereo not given)	-8.1	·	·	-8.8
CCOC(=O)c1c(NC(=O)C2COc3ccccc3O2)sc2c1CC(C)(C)NC2(C)C (stereo not given)	-41.0	45.0*	21.0*	-127.1
COc1ccc(NC(=O)O/N=C2/CCCc3ccc(OC)cc32)cc1	-4.4	3.4	4.6	98.5*
CN(CC(=O)Nc1ccc(S(=O)(=O)N2CCCC2)cc1)Cc1c(F)cccc1Cl	-7.1	1.7	·	-2.1
N=c1n(CCN2CCCCC2)c2ccccc2n1CC(O)c1ccc(Cl)c(Cl)c1 (stereo not given)	-22.8	36.5*	53.1*	-36.6
COc1ccc(NC(=O)c2ccc([N+](=O)[O-])cc2[N+](=O)[O-])c(OC)c1	-6.2	-2.3	·	13.9
CC(C)(C)NCC(O)COc1c(F)cc(Br)cc1F (stereo not given)	65.9*	-7.0	0.5	51.1*
COc1ccc(C(C)=O)cc1CSc1nncn1-c1ccccc1	-5.7	4.0	2.6	0.6
O=S(Cc1cc(Oc2ccccc2)nc(-c2ccccc2)n1)c1ccccc1 (stereo not given)	3.5	4.8	4.5	-4.6
COCCCNc1nc2nonc2nc1N1CCC(C(C)N2CCOCC2)CC1 (stereo not given)	-0.5	0.3	·	8.8
Cc1ccc(N/C(N)=N/c2nc(CSc3nnc(C)s3)cc(=O)[nH]2)c(C)c1	-6.1	20.4*	·	11.1
CCc1nc(N2CCN(S(C)(=O)=O)CC2)c2c3c(sc2n1)CCCC3	-28.3	13.0	·	-27.0
Nc1ccc2nc(SCc3cccc(F)c3)sc2c1	4.6	-1.1	·	17.1
Cc1ccn2c(Nc3ccccc3C)c(-c3cccnc3)nc2c1	53.3*	-0.2	·	61.2*
CO/C(N)=C(\C#N)N=Cc1ccccc1Cl	-3.2	6.8	·	-15.1
COC(=O)[C@@]1(Cc2ccc(F)cc2)[C@H]2c3cc(C(=O)N(C)C)n(Cc4ccccc4)c3C[C@H]2CN1C(=O)c1ccccc1	3.0	32.5*	20.9*	-11.4
COC(=O)COc1ccc(/C=N/NC(=O)c2ccc(N(Cc3ccccc3)S(C)(=O)=O)cc2)cc1	30.8*	2.2	0.0	60.9*
CC1CCN(S(=O)(=O)c2cccc(C(=O)N(Cc3ccccc3)c3ccccn3)c2)CC1	-17.2	21.7*	·	-14.4
O=C(COC(=O)c1c2c(nc3ccccc13)CCCC2)Nc1ccc2c(c1)OCO2	-8.0	20.2*	17.3*	-2.4
CC1CCCC(NC(=O)C2CCN(S(=O)(=O)N3CCCCCC3)CC2)C1C (stereo not given)	3.8	5.5	-0.4	-7.9
Cc1ccc2c(c1)N(CC(=O)OC(CC(C)C)C(=O)NC1CCCC1)C(=O)CO2 (stereo not given)	-14.2	32.6*	21.3*	-23.6
Cc1cccc(C)c1Nc1c(-c2ccc(N3CCOCC3)cc2)nc2cnccn12	70.5*	·	·	84.5*
CC1CCc2c(nc3ncnn3c2NCCN(C)C)C1 (stereo not given)	-16.8	-2.8	·	-7.1
COC(=O)c1cc(COC(=O)c2nc3nccc(C)n3n2)oc1C	-3.2	-2.5	·	1.9
CCC(C)(C)NC(=O)C(c1cccn1C)N(Cc1ccc(OC)cc1)C(=O)Cn1nnc2ccccc21 (stereo not given)	-81.2	52.0*	52.7*	-158.9
SMILES	NPY-Y2 PAM-ag	NPY-Y1 antag	NPY-Y2 antag	NPY1 pot ag
Cc1cc2c(cc(C(=O)N3CCC(C(=O)N4CCCC4)CC3)n2Cc2c(F)cccc2Cl)o1	-12.7	26.0*	21.3*	-2.4
CCOC(=O)Nc1nnc(-c2ccc(OC)cc2)s1	8.0	7.2	2.5	-11.3
COc1ccc(N2CCN(/C(=N\S(=O)(=O)c3ccccc3)Nc3nc(C)cc(C)n3)CC2)cc1	-15.2	2.9	2.9	-19.6
Cc1ccccc1NC(=S)N(C)Cc1cccs1	100.8*	-16.9	-0.8	103.7*
CC(=O)Oc1ccc2c(c1)Oc1cc(OC(C)=O)ccc1C21OC(=O)c2ccccc21	17.4	32.1*	79.1*	-21.4
CC(=O)Nc1ccc(S(=O)(=O)N2CCN(c3nc(NC4CCCC4)c4ccccc4n3)CC2)cc1	31.6*	13.1	8.8	-1.3
O=C(/C=C/Sc1ccc(C(F)(F)F)cn1)c1ccccc1	-15.5	·	·	10.4
CCOC(=O)Cn1c(=O)oc2cc(S(=O)(=O)NC3CCCc4ccccc43)ccc21 (stereo not given)	37.3*	-11.5	0.3	62.6*
COc1ccc(C/C(C)=N/NS(=O)(=O)c2ccc(Br)cc2)cc1	-25.1	8.2	·	-24.7
Cc1ccc(S(=O)(=O)/N=C(/Nc2nc(C)cc(C)n2)N2CCOCC2)cc1	-6.0	25.2*	-3.3	0.1
CC(C)NC(=O)COC(=O)c1ccccc1C(=O)c1ccccc1	-10.4	-0.2	·	11.7
CC(C)(C)n1nnnc1C(c1cccnc1)N1CCN(c2ccccc2)CC1 (stereo not given)	-1.4	2.4	8.6	29.3
O=C(/C=C/c1ccc(Cl)cc1)N1CCN(c2ccc(Cl)cc2[N+](=O)[O-])CC1	-4.4	20.5*	7.8	-15.3
COC(=O)/C(=C\c1ccc2c(c1)c1ccccc1n2C)NC(=O)c1ccccc1	-5.4	3.0	1.8	12.9
COC(=O)C1C(c2ccccc2)C(C(=O)OCc2ccco2)C1c1ccccc1 (stereo not given)	-15.7	37.4*	36.8*	-69.6
COCCN=c1scc(-c2ccco2)n1/N=C/c1ccc(O)c(O)c1O	22.4	4.0	·	26.4
COC(=O)c1cc(S(=O)(=O)n2nc(C)c(Br)c2C)c(Cl)cc1Cl	34.5*	-6.5	3.9	52.0*
CCCn1ncc(/C=N/O)c1C	-4.4	·	·	-0.8
CC1CCCCN1S(=O)(=O)c1ccc(C(=O)Nc2nnc(-c3ccccc3Cl)o2)cc1 (stereo not given)	98.5*	-15.6	-3.4	94.6*
COc1ccc(C(=O)Nc2ccc(Cl)cc2C(=O)NCc2ccco2)cc1	-41.9	24.9*	19.4*	-77.3
COc1ccc(NC(=O)C(C)Oc2ccc(/C(C)=N\O)cc2)cc1 (stereo not given)	-11.4	5.6	1.5	8.1
O=C(CSc1nnc(Cc2cccs2)n1Cc1ccco1)Nc1ccc(Br)cc1	-10.3	2.7	9.2	10.0
CCC(C)(C)n1nnnc1C(c1ccc2ncccc2c1)N1CCN(c2ccc(O)cc2)CC1 (stereo not given)	-32.1	·	·	11.8
N=c1n(Cc2ccccc2)c2ccccc2n1CC(O)COc1ccccc1 (stereo not given)	-33.2	41.1*	43.5*	-28.8
Cc1cc(-c2[nH]nc3c2C(c2ccsc2)C(C#N)=C(N)O3)c(C)s1 (stereo not given)	-6.9	154.1*	148.7*	-61.0
SMILES	NPY-Y2 PAM-ag	NPY-Y1 antag	NPY-Y2 antag	NPY1 pot ag
O=C(CNCC1CCCO1)Nc1ccccc1-n1cccc1 (stereo not given)	-1.1	0.1	1.3	14.0
COc1ccc(-c2cc(C(F)(F)F)n3ncc(C(=O)O)c3n2)cc1OC	21.3	-2.5	4.0	-6.9
CCn1nc(C)c(Br)c1-c1nc(-c2cccc(C)c2)no1	-24.7	·	·	-14.9
CNC(=O)NNC(=O)c1nc(-c2ccccc2)c(C)o1	11.7	·	·	-26.0
O=C1c2ccccc2N2C(=O)c3ccccc3C2N1O (stereo not given)	-3.6	-1.4	0.2	3.1
CCc1ccc(NC(=O)c2c(Cl)nc(C)c(Cl)c2C)cc1	-17.9	0.9	7.7	1.1
CN1CCCN(C(=O)c2cc(-c3cccc4ccccc34)nc3ccccc23)CC1	-11.9	·	·	-6.0
